Laboratory results as given in the EternaBench riboswitch data.

Tested on: MS2 coat protein
Assay: apparent Kd, MS2 coat protein; higher = weaker binding; RNA-MaP array; FMN 200 µM where present
How it was run: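 Green signal from SNAP-549-labelled MS2 coat protein was normalised to red-channel RNA signal and to the median Fmax of control clusters. The protein was titrated from 0.7 or 1.5 nM, doubling to 3 µM, without and then with constant ligand, over designs transcribed by stalled E. coli RNA polymerase on Illumina sequencing-chip clusters, in 100 mM Tris-HCl pH 7.5, 80 mM KCl, 4 mM MgCl2, BSA, DTT, yeast tRNA and Tween-20. The apparent Kd is the median of filtered per-cluster binding-curve fits.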

[1] = designed as: OFF switch for flavin mononucleotide, no ligand
[2] = ligand present: flavin mononucleotide, designed as: OFF switch for flavin mononucleotide
[3] = designed as: ON switch for flavin mononucleotide, no ligand
[4] = ligand present: flavin mononucleotide, designed as: ON switch for flavin mononucleotide

## AAAAAGGCAGGAUAUACAUGAGGAUCACCCAUGUUUUAAAAAAAAAAAAAAAAAAAAAGUAGAAGGGCCAAAAA
[1]
  apparent Kd: 0.0554 µM
[2]
  apparent Kd: 0.0451 µM

## UGAGCGACCACAGGAUAUACUUGAGAAGACCGAGUAGAAGGGUGGAAGAGCAUGCAGUGACAUGAGGAUCACCCAUGUGGUUGG
[3]
  apparent Kd: 0.097 µM
[4]
  apparent Kd: 0.0658 µM

## UCUACGCGAAUCAAGAUGGAUAGAACAUGAGGAUCACCCAUGUAGGAUAUGCUACACAAAGUGUAGCAGAAGGACAAGCGUAGA
[1]
  apparent Kd: 0.0251 µM
[2]
  apparent Kd: 0.0357 µM

## UUGGACGUCGUAGGAUAUGUAGGAUAUUCCUACAUGAGGAUCACCCAUGUUGACAUGGAAGAAGGACAGAACGACGAUGUCCAU
[3]
  apparent Kd: 0.172 µM
[4]
  apparent Kd: 0.00607 µM

## AUUGGUUUGCGAGGAUAUGCUAAUAGUAAGUAUGCAGAAGGCGCGUUACAUAGAACCUCUAGUUACAUGAGGAUCACCCAUGUU
[1]
  apparent Kd: 0.0462 µM
[2]
  apparent Kd: 0.0454 µM

## AUCAGCUCGUCAGGAUAUACGUCACUGCGUUAGCAGUGUGGUAAGAUCACAUGAGGAUCACCCAUGUAGAAGGGACGAGCUGAU
[1]
  apparent Kd: 0.0138 µM
[2]
  apparent Kd: 0.263 µM

## CGACACAUGAGGGUCUCCCAUGACAUGAGGAUCACCCAUGUGCAGGAUAUACGUGUGAUGGUAUAGUAGAAGGGCACUCUAUGU
[1]
  apparent Kd: 0.0416 µM
[2]
  apparent Kd: 0.058 µM

## GAUACACAUGAGGAUCACCCAUGUGAGGAUAUGCGUACGUUGUCCGUAGGCGACGUGCGCAGAAGGCGCGAGGU
[1]
  apparent Kd: 0.0414 µM
[2]
  apparent Kd: 0.0362 µM

## CAGUGCUGUUGAGAGGAUAUGCGGCGACGGACAUGAGGAUCACCCAUGUUAGCGACAGCGUUGCGGCAGAAGGCUCUGCCCGCUA
[3]
  apparent Kd: 0.0523 µM
[4]
  apparent Kd: 0.0231 µM

## CUACUCAUGUAAGGAUAUGCAGCCGAAACGGCUGCAGAAGGUACUAUAAUACAUGAGGAUCACCCAUGUAAAAUAAAUAAAGUU
[3]
  apparent Kd: 0.0338 µM
[4]
  apparent Kd: 0.0147 µM

## CGCUCUAUAUAUUAGGCAAGAAUCAGAAGGCGUUACAUGAGGAUCACCCAUGUUUUGUAUAGUAACGAGGAUAUGAUAUGAGCG
[1]
  apparent Kd: 0.0136 µM
[2]
  apparent Kd: 0.0145 µM

## GAGUUACAUGAGGAUCACCCAUGUUGUUGUGGAUAAGGAUAUAUGGUAGGAAGAGGAAUGAUAGAAGGUAUUAGGG
[3]
  apparent Kd: 0.0462 µM
[4]
  apparent Kd: 0.04 µM

## GAAUAGGCAGGAUAUACAUGAGGAUCACCCAUGUGCUUGCGCUAGGCACGUGAACAACGUAGAAGGGCCUAGAC
[1]
  apparent Kd: 0.014 µM
[2]
  apparent Kd: 0.0228 µM

## UUAUUAUUUAUAGGAUAUUGAUGUUUGCUAGUACAAGAAGGAUAAACAUGAGGAUCACCCAUGUAGUUUAAGGUUAGUUUGUUU
[3]
  apparent Kd: 0.0381 µM
[4]
  apparent Kd: 0.0394 µM

## AGCUAGUCAGGAUAUACGAACAUGUCAUUAGACGUGAAGGGACAUGAGGAUCACCCAUGUAGAAGGGACUAGCA
[1]
  apparent Kd: 0.04 µM
[2]
  apparent Kd: 0.134 µM

## UACAUGAGGAUCACCCAUGUUUUGUCGUGUAUGGUAUUUAUCUAGGAUAUCAAUAUAUUUAUUUAUGAGAAGGAGAAUAUUAAU
[1]
  apparent Kd: 0.038 µM
[2]
  apparent Kd: 0.0336 µM

## GCACAUGAGGAUCACCCAUGUGGUCCAGAAGGCCAGAGGAUCUGCUUUUAGCAGGUCCCUCAAAUGGAGGAUAUGGAGGGUUCU
[3]
  apparent Kd: 0.261 µM
[4]
  apparent Kd: 0.0447 µM

## UGGUACAUGGGAGGAUAUCCUCAAGAGACAUGAGGAUCACCCAUGUAUUAUAUGCCUCAUGGCAUGGAGAAGGCCCAUGUACCU
[3]
  apparent Kd: 0.179 µM
[4]
  apparent Kd: 0.153 µM

## UUUGAGUUCCGAGGCCGCGAGUUCACAGAAGGCAUUAUUACAUGAGGAUCACCCAUGUGGGUACAUGAGGAUAUGUGAUAUGCG
[3]
  apparent Kd: 0.0208 µM
[4]
  apparent Kd: 0.00655 µM

## ACAUGAUAUGUAGGAUAUCACAUUAAUUGAUUAAUAAUUGAAUAUAGGAUUUGAGAAGGACAUUUACAUGAGGAUCACCCAUGU
[1]
  apparent Kd: 0.0176 µM
[2]
  apparent Kd: 0.0131 µM
